According to ChEMBL document CHEMBL1152835, “Synthesis and QSAR modeling of 2-acetyl-2-ethoxycarbonyl-1-[4(4'-arylazo)-phenyl]-N,N-dimethylaminophenyl aziridines as potential antibacterial agents” (2009):
In brackets after ≈: the same amount, converted by molar mass.

Legend:
Format in all cases: functional
[1] = tested on: Escherichia coli; assay: Antibacterial activities against Escherichia coli ATCC 13067 after 16 to 24 hrs by twofold serial dilution method
In short: (§1)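 Agar twofold serial dilution; compounds from DMF stock. Inoculum about 10⁷ CFU/ml taken from log-phase broth culture. Plates in triplicate, incubated at 37 °C for 16–24 h. Azinomycin run under the same conditions as control drug. MIC = lowest concentration giving no visible growth.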

[2] = tested on: Staphylococcus aureus; assay: Antibacterial activities against Staphylococcus aureus ATCC 2943 after 16 to 24 hrs by twofold serial dilution method; in short: as §1
[3] = tested on: Brevundimonas diminuta; assay: Antibacterial activities against Pseudomonas diminuta MTCC 3361 after 16 to 24 hrs by twofold serial dilution method; in short: as §1
[4] = tested on: Bacillus subtilis; assay: Antibacterial activities against Bacillus subtilis ATCC 6633 after 16 to 24 hrs by twofold serial dilution method; conditions: for MIC: Bacillus subtilis, ATCC 6633; in short: as §1

SMILES | -logMIC [1] | -logMIC [2] | -logMIC [3] | -logMIC [4] | MIC [4]
CCOC(=O)C1(C(C)=O)C(c2ccc(N(C)C)cc2)N1c1ccc(/N=N/c2cccc(C(=O)O)c2)cc1 (stereo not drawn) | 4.337 | 4.398 | 4.495 | 4.553 | 0.028 ng/mL (≈ 0.0559 nM)
CCOC(=O)C1(C(C)=O)C(c2ccc(N(C)C)cc2)N1c1ccc(/N=N/c2cccc(Br)c2)cc1 (stereo not drawn) | – | – | 4.378 | – | –
CCOC(=O)C1(C(C)=O)C(c2ccc(N(C)C)cc2)N1c1ccc(/N=N/c2ccc(O)cc2)cc1 (stereo not drawn) | 4.094 | 4.13 | 4.183 | 4.212 | 0.0614 ng/mL (≈ 0.13 nM)
CCOC(=O)C1(C(C)=O)C(c2ccc(N(C)C)cc2)N1c1ccc(/N=N/c2ccccc2OC)cc1 (stereo not drawn) | – | – | 4.421 | – | –
CCOC(=O)C1(C(C)=O)C(c2ccc(N(C)C)cc2)N1c1ccc(/N=N/c2ccc(C(=O)O)cc2)cc1 (stereo not drawn) | 4.301 | 4.357 | 4.444 | 4.495 | 0.032 ng/mL (≈ 0.0639 nM)
CCOC(=O)C1(C(C)=O)C(c2ccc(N(C)C)cc2)N1c1ccc(/N=N/c2cccc(O)c2)cc1 (stereo not drawn) | 4.118 | 4.155 | 4.212 | 4.243 | 0.0571 ng/mL (≈ 0.121 nM)
CCOC(=O)C1(C(C)=O)C(c2ccc(N(C)C)cc2)N1c1ccc(/N=N/c2cccc(Cl)c2)cc1 (stereo not drawn) | 4.276 | 4.329 | 4.412 | 4.46 | 0.0347 ng/mL (≈ 0.0706 nM)
CCOC(=O)C1(C(C)=O)C(c2ccc(N(C)C)cc2)N1c1ccc(/N=N/c2ccccc2)cc1 (stereo not drawn) | 4.046 | 4.079 | 4.128 | 4.154 | 0.0701 ng/mL (≈ 0.154 nM)
CCOC(=O)C1(C(C)=O)C(c2ccc(N(C)C)cc2)N1c1ccc(/N=N/c2ccc([N+](=O)[O-])cc2)cc1 (stereo not drawn) | 4.378 | 4.445 | 4.524 | 4.586 | 0.0259 ng/mL (≈ 0.0517 nM)
CCOC(=O)C1(C(C)=O)C(c2ccc(N(C)C)cc2)N1c1ccc(/N=N/c2ccc(C)cc2)cc1 (stereo not drawn) | – | – | 4.591 | – | –
CCOC(=O)C1(C(C)=O)C(c2ccc(N(C)C)cc2)N1c1ccc(/N=N/c2cccc(C)c2)cc1 (stereo not drawn) | 4.241 | 4.292 | 4.371 | 4.442 | 0.0361 ng/mL (≈ 0.0768 nM)
CCOC(=O)C1(C(C)=O)C(c2ccc(N(C)C)cc2)N1c1ccc(/N=N/c2cccc(OC)c2)cc1 (stereo not drawn) | 4.364 | 4.431 | 4.54 | 4.607 | 0.0247 ng/mL (≈ 0.0508 nM)
CCOC(=O)C1(C(C)=O)C(c2ccc(N(C)C)cc2)N1c1ccc(/N=N/c2ccc(Cl)cc2)cc1 (stereo not drawn) | 4.228 | 4.276 | 4.348 | 4.39 | 0.0407 ng/mL (≈ 0.083 nM)
CCOC(=O)C1(C(C)=O)C(c2ccc(N(C)C)cc2)N1c1ccc(/N=N/c2cccc([N+](=O)[O-])c2)cc1 (stereo not drawn) | 4.399 | 4.469 | 4.586 | 4.658 | 0.022 ng/mL (≈ 0.0438 nM)
